Results gathered from unrelated publications.
Lines come from different studies, so protocols differ.
Target: Serine/threonine-protein kinase 4 (STK4, Homo sapiens, UniProt Q13043)
Sequence (Q13043 1-487, as in one of the studies): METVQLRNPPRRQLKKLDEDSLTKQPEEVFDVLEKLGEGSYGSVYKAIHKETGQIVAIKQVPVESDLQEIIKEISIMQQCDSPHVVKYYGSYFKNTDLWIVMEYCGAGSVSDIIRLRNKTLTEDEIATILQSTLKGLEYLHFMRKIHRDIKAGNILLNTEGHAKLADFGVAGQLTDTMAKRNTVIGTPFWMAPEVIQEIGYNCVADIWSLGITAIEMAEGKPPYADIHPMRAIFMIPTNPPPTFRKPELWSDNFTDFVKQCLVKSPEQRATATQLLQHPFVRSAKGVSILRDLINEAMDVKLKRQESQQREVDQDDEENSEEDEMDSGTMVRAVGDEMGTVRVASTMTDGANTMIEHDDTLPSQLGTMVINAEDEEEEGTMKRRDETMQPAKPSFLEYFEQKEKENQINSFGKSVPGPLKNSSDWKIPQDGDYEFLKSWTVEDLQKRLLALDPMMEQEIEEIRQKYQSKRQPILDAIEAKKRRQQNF

| Compound | observed | method | concentration | remaining binding |
| --- | --- | --- | --- | --- |
| C[C@@H]1CCN(c2nccc(-c3cnn4ncccc34)n2)C1 | binding |  | 1 µM | 85% |
| O=C(NCCCN1CCOCC1)c1ccc(Nc2nccc(-c3cc4ccccc4s3)n2)cc1 | binding | competition with immobilised ligand | 1 µM | 100% |
| Cc1c[nH]c2nccc(Oc3c(F)cc(Nc4cc(Cl)nc(N)n4)cc3F)c12 | cell-free assay | competition with immobilised ligand | 0.1 µM | 100% |
| CN(C)c1nccc(-c2cnn3ncccc23)n1 | binding |  | 1 µM | 100% |
| N#CC1(c2ccccn2)CCN(Cc2cc(C(=O)N3CCCC3)c(=O)n3ccccc23)CC1 | cell-free assay | competition with immobilised ligand | 1 µM | 88% |
| COc1cnc(Nc2cccc(S(N)(=O)=O)c2)nc1N1CCN(c2ccccc2)C(=O)C1 | binding | competition with immobilised ligand | 1 µM | 98% |
| CCN1CCN(Cc2ccc(C(=O)Nc3ccc(C)c(Oc4ccc5c(c4)CC(=O)N5)c3)cc2C(F)(F)F)CC1 | binding | competition with immobilised ligand | 1 µM | 100% |
| CN(CCCC(F)(F)F)c1nccc(-c2cnn3ncccc23)n1 | binding |  | 1 µM | 89% |
| CS(=O)(=O)c1cc(C2(NC(=O)c3cncc4c3cnn4-c3ccc(F)cc3)CC2)ccn1 | cell-free assay | competition with immobilised ligand | 1 µM | 77% |
| F[C@@H]1CCN(c2nccc(-c3cnn4ncccc34)n2)C1 | binding |  | 1 µM | 91% |
| CSc1cccnc1N1CCN(Cc2nc3ccccc3[nH]2)CC1 | cell-free assay | competition with immobilised ligand | 1 µM | 85% |
| O=C(c1ccc(Nc2ncc(Cl)c(-c3ccc(Cl)s3)n2)cc1)N1CCC(N2CCCC2)CC1 | binding | competition with immobilised ligand | 1 µM | 90% |
| N[C@H]1CCN(c2nccc(-c3cnn4ncccc34)n2)C1 | binding |  | 1 µM | 100% |
| Nc1c(C(=O)NCc2ccc(C(=O)NCCCC3CCCCC3)cc2)cnn1-c1ccccc1 | cell-free assay | competition with immobilised ligand | 0.1 µM | 100% |
| O=C(NCC1CCOCC1)c1n[nH]cc1NC(=O)c1c(F)cccc1F | binding | competition with immobilised ligand | 1 µM | 100% |
| O=C(c1ccc(Nc2nccc(-c3cc4ccccc4s3)n2)cc1)N1CCC(N2CCCC2)CC1 | binding | competition with immobilised ligand | 1 µM | 100% |
| CC1CCCN1c1nccc(-c2cnn3ncccc23)n1 (centres unmarked) | binding |  | 1 µM | 98% |
| COc1ncc2cc3ccccc3nc2c1C#N | cell-free assay | competition with immobilised ligand | 5 µM | 96% |
| O=C(NCCCC1CCCCC1)c1ccc(CNC(=O)c2cnn(-c3ccccc3)c2C(F)(F)F)cc1 | cell-free assay | competition with immobilised ligand | 0.1 µM | 100% |
| FC(F)(F)Oc1cccc(-c2cnc3ccc(-c4ccncc4)nn23)c1 | cell-free assay | competition with immobilised ligand | 5 µM | 100% |
